Compound activity from PubChem.
RanGTP-Impb inh: inhibitors of RanGTP-importin-beta interaction, primary screen, biochemical, FRET, CFP-Ran, YFP-importin-beta, homogeneous. cell-free CFP-Ran/YFP-importin-beta FRET ratio. inhibition, % (test concentration not listed). 300,000 compounds, 1.1% hits;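 active = more than half of the replicate wells show a fall in the fluorescence ratio signal beyond about 16%, limit read from the data, passing the limit was not always enough; inconclusive = exactly half of the replicate wells pass the set limit; inactive = fewer than half of replicates pass the limit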;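 note: 0% = DMSO wells and 100% = Ran loaded with GDP instead of GTP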
Runt-CBFb FRET: inhibitors of human RUNX1 Runt domain binding to CBFb. Q01196+Q13951. AID 1496. 220,000 compounds, 0.46% hits. Cerulean-Runt/Venus-CBFb FRET ratio 530/480, 1 h. inhibition, % at 20 µM;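 active = inhibition over about 50% at 20 µM in the single-dose screen, limit read from the data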;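 note: 0% = DMSO wells and 100% = excess unlabeled CBFb competitor control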
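Doses: 20 µM compound in 1% DMSO | Material: Cerulean-labeled Runt domain protein | Amount: Each fluorescent fusion protein 100 nM | Schedule: Two 1 h room-temperature incubations shielded from light | Measured by: FRET fluorescence | Evaluation: Loss of energy transfer signal | Controls: Unlabeled CBFb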
Hck Nef HTS: blocks Nef-activated human Hck kinase. P08631. Recombinant Hck-YEEI plus Nef, Z-Lyte FRET kinase assay. inhibition, % at 20 µM. 220,000 compounds, 0.68% hits. AID 463187;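 active = Hck-Nef kinase inhibition above about 50%, limit read from the data; inactive = inhibition below that limit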;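 note: 0% = DMSO with Hck plus Nef and 100% = Hck alone without Nef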
Target sequence (P08631 whole entry, looked up): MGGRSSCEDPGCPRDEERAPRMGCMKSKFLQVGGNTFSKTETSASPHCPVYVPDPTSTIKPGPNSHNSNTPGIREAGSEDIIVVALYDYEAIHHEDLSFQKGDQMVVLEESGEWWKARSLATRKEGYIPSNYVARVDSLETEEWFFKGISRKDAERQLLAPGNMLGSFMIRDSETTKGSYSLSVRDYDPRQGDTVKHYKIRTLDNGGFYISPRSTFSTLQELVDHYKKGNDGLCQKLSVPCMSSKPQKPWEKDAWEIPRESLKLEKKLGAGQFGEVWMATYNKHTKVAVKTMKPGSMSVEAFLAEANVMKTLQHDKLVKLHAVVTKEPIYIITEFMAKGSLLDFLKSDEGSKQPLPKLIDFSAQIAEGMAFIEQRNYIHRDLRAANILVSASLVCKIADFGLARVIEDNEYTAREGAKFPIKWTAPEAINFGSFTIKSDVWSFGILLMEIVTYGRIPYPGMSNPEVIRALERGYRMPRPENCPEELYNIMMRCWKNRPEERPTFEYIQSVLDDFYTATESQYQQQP
Runt-SMMHC FRET: blocks binding of human RUNX1 Runt domain to CBFb-SMMHC; inhibition, % at 20 µM; 220,000 compounds, 0.74% hits; Q01196+Q13951; AID 1434; Cerulean-Runt/Venus-CBFb-SMMHC FRET ratio 530/480, 1 h;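 active = mean inhibition across duplicate retests at 20 µM reaching about 50%, limit read from the data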;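 note: 0% = DMSO wells and 100% = wells with excess untagged CBFb-SMMHC; inhibitors lower the FRET ratio by blocking Runt binding to CBFb-SMMHC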
Hck-Nef confirm: confirmation of Hck-Nef kinase inhibitors; shares compounds with Hck Nef HTS; Recombinant Hck-YEEI:Nef, Z-Lyte FRET kinase assay; calls only at 10 µM; 1,300 compounds, 28% hits; AID 463188;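 active = average inhibition of at least 50%, with Z-scores no higher than 3 in both the phospho-tyrosine peptide and fluorescence counterscreens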
Numbers without * were called inactive; i = inactive; ? = inconclusive; . = no result given; + = active, no number. Sampled rows, rich in hits. Any-hit rate of the full collection: about 1.9%.

SMILES	RanGTP-Impb inh	Runt-CBFb FRET	Hck Nef HTS	Runt-SMMHC FRET	Hck-Nef confirm
CCOC(=O)c1cnc2c(-c3ccc(F)cc3)cnn2c1C(F)(F)F	.	1.3	81.9*	-0.8	i
CCN(CC)c1nc2ccccc2nc1-n1nc(C)cc1C	?	6.6	103.4*	18.4	i
COC(=O)c1ccccc1NC(=O)c1ccc2c(c1)C(=O)N(Cc1ccco1)C2=O	?	.	58.5*	.	i
CCN1CCN(Cc2c3ccccc3cc3ccccc23)CC1	-3.9	.	.	.	.
CC(=O)Nc1sc(N/N=C/c2ccc(N(C)C)cc2)nc1-c1ccc(C)cc1	?	3.9	40.5	-0.2	.
Cc1nc(-c2ccc(S(=O)(=O)Nc3ccc(Br)cc3F)cc2)co1	1.6	.	.	.	.
Cc1onc(-c2c(Cl)cccc2Cl)c1C(=O)N=C(N)N1CC(C)OC(C)C1 (stereo unspecified)	1.4	1.8	10.4	1.4	.
CN(CC(=O)Nc1ncn[nH]1)S(=O)(=O)c1cc(Cl)ccc1Cl	-3.0	.	.	.	.
Cc1ccc(-n2c(C)cc(/C=C3\SC(=O)NC3=O)c2C)cc1	4.2	.	.	.	.
O/N=C/c1cn(-c2ccccc2)nn1	-2.2	-0.3	23.6	0.9	.
Cc1csc(NC(=O)c2cc(C)nc3ccccc23)n1	4.2	0.0	10.6	7.5	.
CSc1ccc(/C=C/C(=O)c2c(O)cc(C)oc2=O)cc1	-9.7	.	.	.	.
COc1cc2nc(SCC(=O)NCc3ccco3)n(Cc3ccc(Cl)cc3)c(=O)c2cc1OC	2.9	-0.9	99.6*	-7.0	+
CCC1=[N+](CC(=O)c2ccc(Br)cc2)CCn2c(C)ccc21	7.1	-4.3	4.3	7.1	.
N=c1c(C(=O)NCC2CCCO2)cc2c(=O)n3ccccc3nc2n1C1CCCC1 (stereo unspecified)	185.9*	.	.	.	.
COc1ccccc1OCCC(=O)OCC(=O)c1[nH]c(C)c(C(C)=O)c1C	9.2	0.4	-3.6	1.2	.
CCOC(=O)CSC(=S)NC(=O)c1ccc(OC)cc1	-0.2	-3.7	56.9*	6.8	i
NS(=O)(=O)c1ccc(N2N=C(c3ccccc3)CC2c2ccccc2)cc1 (stereo unspecified)	-1.8	11.4	35.1	29.3	.
Cc1cccc(CC(=O)NCC2CCCCC2)c1	2.2	.	.	.	.
CN(Cc1c(O)ccc2c1oc(=O)c1ccccc12)C1CCCCC1	-4.3	-8.6	-4.5	-34.9	.
CNC(=O)c1c(NC(=O)c2ccc(S(=O)(=O)N3CCCCC3)cc2)sc2c1CCN(C(C)C)C2	93.3*	.	.	.	.
Cc1cc(/C=C2\SC(=S)N(C)C2=O)c(C)n1-c1ccccc1O	43.8*	.	.	.	.
O=C1SC(SCc2ccccc2Cl)=N/C1=C\c1ccc(C(=O)O)cc1	-2.3	2.7	63.2*	0.7	i
CCCc1cc(SCC(=O)Nc2c(C)n(C)n(-c3ccccc3)c2=O)n2c(nc3ccccc32)c1C#N	7.5	10.2	1.0	63.2	.
CC(=O)NC(Cc1ccc(F)cc1)C(=O)NC1CCN(C(=O)NCc2ccccc2)CC1 (stereo unspecified)	0.4	.	.	.	.
SMILES	RanGTP-Impb inh	Runt-CBFb FRET	Hck Nef HTS	Runt-SMMHC FRET	Hck-Nef confirm
Cn1c(C(=O)N2CCN(c3ccccc3)CC2)cc2cc(Cl)ccc21	-2.7	.	.	.	.
Cc1cc(NC(=O)c2cccs2)n(-c2nc3ccccc3[nH]2)n1	0.7	-1.2	85.2*	-3.2	i
CCCN1CCc2c(sc(NC(=O)c3ccc(S(=O)(=O)N(C)c4ccccc4)cc3)c2C(=O)NC)C1	10.2	.	.	.	.
CCc1ccc(Nc2ncnc3nc[nH]c23)cc1	-3.5	0.1	63.2*	1.8	+
CC1=C(CC/C(C)=N/NC(N)=S)C(C)(C)CCC1	-2.3	-1.1	7.4	3.8	.
CCCCCCc1cc2cc(C(=O)Nc3ccccc3)c(=O)oc2cc1O	116.9*	113.0*	71.8*	58.5*	i
Cc1c(O)c(CN2CCCC2)cc2c3c(c(=O)oc12)CCC3	14.2	25.5	34.1	37.1	.
Cc1ccc(O)c(-c2cc(-c3ccccc3C)[nH]n2)c1	-2.3	-0.1	51.7*	-1.0	+
COc1ccc(-c2noc(CSc3nc(-c4ccccc4)cc(=O)[nH]3)n2)cc1OC	0.4	-2.9	54.1*	-0.1	i
Cc1ccc(N2CC(O)=C(c3nc4ccccc4c(=O)[nH]3)C2=N)cc1C	-1.7	-3.7	28.7	-1.2	.
CCN(CC)CCN1C(=O)C(O)=C(C(=O)c2cccs2)C1c1ccc(C)o1 (stereo unspecified)	-1.9	0.3	3.5	-2.0	.
Cc1ncc(CO)c(/C=N/NC(=O)c2ccccc2Br)c1O	9.7	19.7	3.6	63.8*	.
CCOc1ccccc1OCCOc1ccccc1CC	3.6	-1.8	0.1	-0.5	.
COC(=O)c1sc(-c2ccc(C(C)(C)C)cc2)cc1NC(=O)c1ccccc1C(=O)O	0.3	-12.1	81.7*	-10.6	+
COc1ccc(C(C)=O)cc1CSc1nc2ccccc2c(=O)n1-c1ccccc1C	-3.2	-1.6	4.2	1.7	.
Cc1cccn2c(=O)c3cc(C(=O)NCCc4ccccc4)c(=N)n(CC4CCCO4)c3nc12 (stereo unspecified)	181.4*	.	.	.	.
CCn1cc(C(=O)N2CC(C)CC(C)C2)c(=O)c2cc(S(=O)(=O)N3CCOCC3)ccc21 (stereo unspecified)	-2.1	8.0	1.5	-0.5	.
COc1cccc(CN2CCN(CCCc3ccccc3)C(CCO)C2)c1O (stereo unspecified)	1.5	.	.	.	.
O=C(Cn1cc(S(=O)(=O)N2CCN(c3ccccc3F)CC2)c2ccccc2c1=O)NCCCN1CCCCCC1	2.2	-4.5	22.0	-0.3	.
CCCC(=O)Nc1ccc(Cl)c(NC(=O)c2cccnc2)c1	-0.3	-0.6	4.3	0.3	.
O=C(Cc1ccc(Br)cc1)NC1CCSC1=O (stereo unspecified)	3.9	.	-13.7	-3.3	.
CCN1CCN(C2=CC3=CC(=C(C#N)C#N)CCC3CC2)CC1 (stereo unspecified)	.	-114.7	0.1	86.2*	.
O=C(N=Nc1ccc(NOC(=O)c2ccccc2Br)cc1)c1ccccc1O	6.1	4.1	68.1*	-2.5	i
O=C(Nc1cnn(C23CC4CC(CC(C4)C2)C3)c1)c1cnn2c(C(F)(F)F)cc(-c3ccco3)nc12	?	-6.0	81.3*	-7.0	+
Cc1ccc(NC(=S)C2=C(O)c3ccccc3N(C)S2(=O)=O)cc1	-1.5	9.5	2.1	4.3	.
COc1ccc(/C=N/NC(=O)COc2cccc3cccnc23)cc1OC	?	-1.5	54.2*	1.9	i
O=C(Oc1ccc2ccc(=O)oc2c1)C1CCCCC1	3.8	30.1	66.9*	48.2	i
C=CCn1c(=O)c2c(nc3n2CCCN3CCc2ccc(OC)c(OC)c2)n(C)c1=O	-2.0	.	.	.	.
CCCCOCP(=O)(CCCC)COCCCC	0.0	-1.2	0.7	-2.7	.
